# Screens (PubChem BioAssay)
# Hits are enriched below; roughly 2.4% of the tested compounds scored in any of these assays.
# NR2E3 ag-1: inhibitors of NR2E3-RetCOR corepressor binding, primary screen, NR2E3 agonist project, biochemical, TR-FRET, GST-NR2E3, biotin-RetCOR. AID 2300, 2010. Photoreceptor-specific nuclear receptor (Homo sapiens), Q9Y5X4. 0.12% of 320,000 active. 1536-well. inhibition of corepressor binding, % at 4.78 µM;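 active = percent inhibition above the cutoff of mean plus 3 SD of all tested compounds, set per screening campaign, cut at about 20% in these data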
# Target sequence (Q9Y5X4 whole entry, looked up): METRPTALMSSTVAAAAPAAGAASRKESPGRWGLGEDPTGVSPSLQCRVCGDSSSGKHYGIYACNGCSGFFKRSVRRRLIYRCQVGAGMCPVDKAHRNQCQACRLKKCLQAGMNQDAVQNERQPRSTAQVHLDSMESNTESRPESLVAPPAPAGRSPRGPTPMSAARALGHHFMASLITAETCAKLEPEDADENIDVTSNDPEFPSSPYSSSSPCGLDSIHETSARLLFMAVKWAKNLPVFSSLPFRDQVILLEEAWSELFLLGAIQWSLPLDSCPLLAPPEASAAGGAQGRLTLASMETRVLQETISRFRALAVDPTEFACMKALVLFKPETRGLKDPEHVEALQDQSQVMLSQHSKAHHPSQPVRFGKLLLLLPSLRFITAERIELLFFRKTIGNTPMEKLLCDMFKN
#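 Test system: GST-NR2E3 and biotin-RetCOR proteins | Quantity: 1.35 nM GST-tagged NR2E3 final | Medium: Tris pH 7.5 | Also added: 7 nM biotin-RetCOR | Dosing: Compound at 4.8 µM, single dose | Timing: 5 h at 4 °C | Detection: Time-resolved FRET | Read-out basis: Percent inhibition | Benchmarks: Biotin wells as high control, 0.6% DMSO wells as low control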
# MPTP inh: mitochondrial permeability transition pore inhibitors, primary screen, biochemical, isolated mouse mitochondria, absorbance | AID 602449, 2012 | Ca2+ swelling absorbance, 30 min | 1.4% of 360,000 active | inhibition, % at 10 µM;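 active = inhibition of 50% or more, scaled per plate between neutral and stimulator controls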
# 697 NFkB inh: inhibitors of PMA/ionomycin-induced NF-kB reporter, 697 cells, primary screen, B-cell NF-kB inhibitor project, cell-based, luminescence, uHTS. 0.33% of 330,000 active. inhibition, % at 4 µM. AID 435022, 2010. 697 B-cell NF-kB luciferase reporter, 16 h; in the data active = inhibition above about 35%
# NR2E3 ag-2: NR2E3 agonists in two-hybrid cells, primary screen, cell-based, luminescence, CHO-S, Gal4-NCOR/VP16-NR2E3 | Photoreceptor-specific nuclear receptor (Homo sapiens), Q9Y5X4 | luciferase | inhibition of corepressor binding, % at 3.98 µM | 0.35% of 360,000 active;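 active = inhibition above the mean of all tested compounds plus 3 SD, cut at about 70% in these data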;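 note: higher means lower luciferase signal from less NR2E3 corepressor binding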
# Jurkat NFkB inh: inhibitors of induced NF-kB luciferase reporter, primary screen, TCR NF-kB activation inhibitor project, cell-based, luminescence, uHTS; Jurkat, PMA/ionomycin-induced NF-kB luciferase reporter; inhibition, % at 4 µM; 0.53% of 330,000 active; AID 435003, 2010; in the data active = inhibition above about 50%
# aDG glyco act: activators of alpha-DG glycosylation, primary screen, uHTS, Pro5-aDG cells, AlphaScreen; activation, % at 10 µM; AID 624168, 2012; alpha-DG glycosylation AlphaScreen (IIH6); 0% Pro5, 100% B10-LARGE cell signal; 0.22% of 360,000 active;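 active = activation of at least 8% versus controls, or a plate z-score of at least 8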;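 note: Pro5 are CHO cells carrying HIG-tagged alpha-DG that lacks glycosylation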
# Jurkat NFkB conf: PMA/ionomycin-induced NF-kB reporter inhibitors, Jurkat retest, confirmation, T-cell NF-kB inhibitor project, cell-based, luminescence, single concentration | inhibition, % at 4 µM | shares compounds with Jurkat NFkB inh | 27% of 2,700 active | Jurkat NF-kB luciferase, 16 h;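 active = inhibition reaching about 45% at 4 µM in either replicate, limit read from the data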
# 697 NFkB conf: PMA/ionomycin-induced NF-kB reporter inhibitors, 697 retest, confirmation, B-cell NF-kB inhibitor project, cell-based, luminescence, single concentration | shares compounds with 697 NFkB inh | 697 B-cell NF-kB luciferase, 16 h | inhibition, % at 4 µM | 35% of 2,000 active | AID 449746, 2010; in the data active = inhibition mostly above about 28%, no sharp cut-off; inactive = mostly below about 22%
# A number is an active result; n = inactive; x = not tested or not shown.
SMILES,NR2E3 ag-1,MPTP inh,697 NFkB inh,NR2E3 ag-2,Jurkat NFkB inh,aDG glyco act,Jurkat NFkB conf,697 NFkB conf
O=C(c1ccc(Br)cc1)c1cc([N+](=O)[O-])ccc1N1CCCCC1,n,n,45,n,75,n,59,39
O=C(/C=C/Nc1ccc(F)cc1F)c1cccs1,n,n,n,n,n,n,n,n
COc1ccc(-c2noc(-c3ccccc3F)n2)cc1,n,n,n,n,n,n,n,n
Brc1ccccc1-c1nc(-c2ccccc2)no1,n,x,n,x,n,x,n,n
Cc1ccc(-c2nc(-c3ccccc3)no2)cc1,n,n,n,n,n,n,n,n
COc1ccc(N=Cc2c(O)[nH]c3ccccc23)cc1,n,n,n,n,n,n,n,n
COc1ccccc1-c1nc(-c2cccc(C)c2)no1,n,n,n,n,n,n,n,n
CC(C)(C)C(=O)CSc1ncnc2c1cnn2-c1ccccc1,n,n,n,n,n,n,n,n
Cc1cc(C)c2nc(SCc3ccc([N+](=O)[O-])cc3)nc(C)c2c1,n,n,n,n,n,n,x,x
CN1CCN(c2ccc(NC(=O)c3sc4ccccc4c3Cl)cc2)CC1,n,n,n,n,n,n,n,x
N=c1ccn2c(n1)O[C@H]1[C@@H](CO)[C@H](O)O[C@H]12,n,n,70,n,53,n,61,61
Cc1ccc(N/C=C/C(=O)c2cccs2)cc1,n,n,n,n,n,n,n,n
CCc1ccc(OCC(=O)N2CC(C(N)=O)Oc3ccccc32)cc1 (stereo not given),n,n,n,n,n,n,x,x
COc1cc(/C=C/C(=O)OCC(=O)NC2CCS(=O)(=O)C2)ccc1OC(F)F (stereo not given),n,n,n,n,n,n,x,x
CC(C)CCn1cnc2c(sc3nc4c(cc32)CSC(C)(C)C4)c1=O,n,n,n,n,n,n,n,n
COc1cc(/C=N/NC(=S)Nc2cccc(C(=O)O)c2)ccc1O,n,n,38,n,54,n,50,38
COc1cc([C@@H]2c3cc4c(cc3[C@H](O)[C@H]3COC(=O)[C@H]23)OCO4)cc(OC)c1OC,n,n,n,n,73,n,62,n
Cc1ccc(S(=O)(=O)NCc2ccccc2Br)cc1,x,n,x,x,x,n,x,x
Cc1nn(-c2nc3ccccc3[nH]2)c(N)c1-c1ccccc1,n,n,n,n,n,n,n,n
CN1OC[C@@H]2CN(C(=O)CCc3ccccc3)[C@H](c3ccccc3Br)C[C@@H]21,x,n,x,n,x,n,x,x
Oc1ccccc1/C=N/Nc1cccc2cccnc12,n,n,n,n,n,n,n,x
CCC12CC1(C(=O)OC)C(=O)N1CCc3c([nH]c4ccccc34)C12 (stereo not given),x,n,x,n,x,n,x,x
C=CC(=O)Nc1ccc(Nc2nc(NC3CCC(N(C)C)CC3)nc3c2ncn3C(C)C)cc1 (stereo not given),x,n,97,n,100,n,97,80
CCOC(=O)C1=C2NC(=O)c3ccccc3N2C(=O)C1,n,n,n,n,n,n,x,x
C=C1C(=O)O[C@@H]2C[C@@H](C)[C@@H]3C=CC(=O)[C@@]3(C)[C@@H](OC(C)=O)[C@H]12,n,x,100,x,96,x,98,100
SMILES,NR2E3 ag-1,MPTP inh,697 NFkB inh,NR2E3 ag-2,Jurkat NFkB inh,aDG glyco act,Jurkat NFkB conf,697 NFkB conf
CC1CCC(NC(=O)c2ccc(NC(=O)CC3SC(N4CCCC4)=NC3=O)cc2)CC1 (stereo not given),n,n,n,n,n,n,x,x
COc1ccc(C(F)(F)F)cc1N/C=C/c1nnnn1-c1ccc(C)cc1,n,n,n,n,n,n,x,x
COc1ccc(C(=O)Nc2ccc3ccccc3c2)cc1,n,n,n,n,n,n,n,n
Cc1ccc(NC2=Nc3ccccc3CS2)cc1,n,n,n,n,n,n,n,n
O=C(Nc1ccc(N2CCCCC2)c(Cl)c1)c1cccnc1,n,n,n,n,n,n,n,n
CSc1ccccc1C(=O)Nc1ccc2c(c1)CCC2,n,n,n,n,n,n,x,x
Cc1ccc(CN(C)C2CCN(C)CC2)cc1,n,n,n,n,n,n,x,x
O=C(Nc1ccc2c(c1)CCC2)c1ccccc1Br,n,n,n,n,n,n,n,x
Cc1ccccc1N=Nc1ccc(O)c2ncccc12,n,n,x,n,x,n,x,x
O=C(Nc1ccccc1N1CCCC1)c1ccc(Cl)c(S(=O)(=O)N2CCOCC2)c1,n,n,n,n,n,n,x,x
O=C(Nc1ccc2ccccc2c1)c1ccc(Cl)cc1Cl,n,n,n,n,n,n,n,n
Cc1cccc(-c2noc(-c3ccc4c(c3)OCO4)n2)c1,n,n,n,n,n,n,n,x
COc1ccc(-c2nc(-c3ccncc3)no2)c(OC)c1,n,n,n,n,n,n,n,n
CCCCC#Cc1cncc(C(=O)NN)c1,n,n,n,n,n,n,x,x
CCOC(=O)c1sc(=NC(=O)c2ccc(F)cc2)n(C)c1C,n,n,n,n,n,n,n,x
COc1cc(/C=N/O)ccc1OCc1ccccc1Cl,n,n,n,n,n,n,n,x
CCOc1cccc2cc(-c3csc(NC(=O)CCC(=O)NCCN4CCCCC4C)n3)c(=O)oc12 (stereo not given),n,n,n,n,n,n,n,x
Cc1ccc(C(=O)O/N=C(\N)Cc2cccs2)c(Cl)c1,n,n,n,n,n,n,n,n
COc1cccc(C(=O)Nc2nc3ccccc3s2)c1,n,n,n,n,n,n,n,n
CCCc1cc(=O)oc2cc(C)cc(OCC(=O)NCc3cccnc3)c12,n,n,n,n,n,n,x,x
COc1ccc(/C=N/Nc2ncnc3c2[nH]c2ccc(C)cc23)c(OC)c1OC,n,n,n,n,n,n,x,x
O=C(NC(=S)Nc1ccccn1)c1ccccc1,n,n,n,n,n,n,n,x
O=C(Nc1ccc2ccccc2c1)c1cccc([N+](=O)[O-])c1,n,n,n,n,n,n,x,x
O=C(NCCC1=CCCCC1)NC12CC3CC(CC(C3)C1)C2,n,n,n,n,n,n,n,x
Cc1ccccc1S(=O)(=O)Nc1nc2ccccc2nc1N1CCc2ccccc2C1,n,n,n,n,n,n,n,x
Cc1ccc(-c2nnc(/C=C/c3ccccc3)o2)cc1,n,n,n,n,n,n,n,n
